Here are results for 3 compounds from ChEMBL document CHEMBL4145616, “Phytochemical Study of Salvia leriifolia Roots: Rearranged Abietane Diterpenoids with Antiprotozoal Activity” (J Nat Prod, 2018).

In one data set the test system is Trypanosoma cruzi. The experiment in a line: Antiprotozoal activity against trypomastigote form of Trypanosoma cruzi Tulahuen C2C4 infected in rat L6 cells after 96 hrs by CPRG/Nonidet-based photometric method. The data set is classed as functional, organism-based. Particulars: Tulahuen C2C4, L6, 96 h.
A further data set relates to Leishmania donovani. The experiment in a line: Antileishmanial activity against Leishmania donovani MHOM/ET/67/L82 axenic amastigotes after 70 hrs by alamar blue staining based fluorescence assay. The conditions noted are these: MHOM/ET/67/L82, 70 h. The data set is classed as functional, organism-based. The method in brief: (§1)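 IC50 values are the average of three independent assays.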
A general note: The colour change of resazurin is a common sign of viable cells or microbes.

Data set [1] is described as follows: Selectivity index, ratio of IC50 for rat L6 cells to IC50 for Trypanosoma brucei rhodesiense STIB900 bloodstream forms. The format is toxicity. The conditions noted are these: read-out: Ratio IC50.
For another data set, the system named is L6. The experiment in a line: Cytotoxicity against rat L6 cells after 70 hrs by alamar blue assay. Particulars: L6, 70 h. The format is cell-based. The method in brief:
as §1

Data set [2] in a line: Selectivity index, ratio of IC50 for rat L6 cells to IC50 for Leishmania donovani MHOM/ET/67/L82 axenic amastigotes. The data set is classed as toxicity. Particulars: read-out: Ratio IC50.
A further data set concerns Plasmodium falciparum. In words: Antiplasmodial activity against drug-sensitive erythrocyte stage of Plasmodium falciparum NF54 assessed as reduction in [3H]-hypoxanthine incorporation pretreated for 48 hrs followed by [3H]-hypoxanthine addition measured after 24 hrs by liquid scintillation counting method. The data set is classed as functional, organism-based. The procedure, abridged:
as §1

Data set [3] is described as follows: Selectivity index, ratio of IC50 for rat L6 cells to IC50 for drug-sensitive erythrocyte stage of Plasmodium falciparum NF54. The format is toxicity. Particulars: read-out: Ratio IC50.
Data set [4] in a line: Selectivity index, ratio of IC50 for rat L6 cells to IC50 for trypomastigote form of Trypanosoma cruzi Tulahuen C2C4 infected in rat L6 cells. The data set is classed as toxicity, cell-based. The conditions noted are these: read-out: Ratio IC50.
Data set [5] has as its system Trypanosoma brucei rhodesiense. The experiment in a line: Antitrypanosomal activity against Trypanosoma brucei rhodesiense STIB900 bloodstream forms after 70 hrs by Alamar blue assay. Particulars: STIB900, 70 h. The format is functional, organism-based. The procedure, abridged: as §1

On to `CC(C)[C@H]1C(=O)C2=C(C1=O)[C@@]1(C)CCCC(C)(C)[C@@H]1CC2=O`, for which the IC50 in the data set on Trypanosoma cruzi was determined as 4.6 µM; with Leishmania donovani it was 1 µM; with L6 it was 2.6 µM; with Plasmodium falciparum, 3.6 µM; in data set [5] it was 1 µM. The selectivity ratio turned out to be 2.6 in data set [1], 2.6 in [2], 0.7 in data set [3] and 0.6 in [4].

For `CCCCCCCCCCCCCCCCOP(=O)([O-])OCC[N+](C)(C)C` [MILTEFOSINE], the half-maximal inhibitory concentration (IC50) in the data set with Leishmania donovani turned out to be 0.12 µM.

On to `CC(C)c1cc(CC[C@@H]2C(=O)CCCC2(C)C)c(O)cc1O`, for which the IC50 with Trypanosoma cruzi stood at 27.6 µM; with L6, 33.6 µM; with Plasmodium falciparum it was 0.4 µM; in data set [5] it was 19.7 µM. The selectivity ratio in data set [1] amounted to 1.7; in data set [3], 84; in [4], 1.2.

What is called IC50 is the concentration that inhibits the measured activity by half.
